Assay outcomes as filed in PubChem.
The list is not random: actives were taken first. Their share in the collection is about 3.8%.
MrgX1 allo act: human MrgX1 positive allosteric modulation, primary screen; B-score at 10 µM; actives 0.63% (n = 310,000); MrgX1-HEK293, Fluo-4 calcium flux, FDSS; stronger effect = higher value; AID 588675;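 active = plate-corrected calcium response at least 3 library SD above typical, normal starting fluorescence, not activating the receptor alone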;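 note: compound read alongside a low EC10 to EC30 dose of BAM8-22 agonist; peak minus trough fluorescence over baseline measured at the second addition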
Target sequence (Q96LB2 whole entry, looked up): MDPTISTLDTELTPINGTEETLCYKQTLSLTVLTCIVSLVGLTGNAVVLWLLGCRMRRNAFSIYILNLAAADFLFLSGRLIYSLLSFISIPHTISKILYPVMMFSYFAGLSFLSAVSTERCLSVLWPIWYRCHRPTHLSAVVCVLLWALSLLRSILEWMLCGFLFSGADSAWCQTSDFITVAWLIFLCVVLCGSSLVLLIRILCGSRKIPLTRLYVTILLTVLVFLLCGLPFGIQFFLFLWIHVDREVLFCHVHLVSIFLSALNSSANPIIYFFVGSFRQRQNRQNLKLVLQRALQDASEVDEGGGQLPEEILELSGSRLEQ
Hep lipid drop: hepatic lipid droplet formation modulation. AML12 mouse hepatocytes, oleate lipid droplets, BODIPY imaging. inhibition, % at 6.5 µM. actives 0.4% (n = 240,000);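 active = lipid droplet intensity inhibited by at least 50%, with more than 500 cells counted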
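Technique: fluorescence imaging, 20x objective, two fields per well / Assay system: AML12 hepatocytes (mouse) / Measure: % inhibition of lipid droplet signal / Doses: 6.5 µM single-point dosing / Incubation: overnight exposure / Reagent: 100 µM oleic acid challenge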
RGS4 pot: RGS4 potentiation or activation; HEK293 M3R/inducible RGS4, carbachol calcium flux Fluo4; stronger effect = lower value; B-score at 10 µM; actives 0.92% (n = 310,000);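 active = B-score of the integrated calcium signal more than 4 SD below the library mean, with starting fluorescence not abnormally high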;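 note: negative B-score means reduced calcium response which marks RGS4 activation or potentiation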
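Assay system: Inducible-RGS4 HEK293 cells carrying M3 receptor | Schedule: Compound preincubation 20 min at room temperature before agonist | Signal: Kinetic calcium fluorescence imaging with Fluo4-AM dye, 2 µM | Read-out basis: B score from integrated fluorescence ratio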
RGS4 inh: inhibitors of human RGS4; actives 0.45% (n = 310,000); HEK293 M3R/RGS4 inducible, Fluo-4 calcium flux; stronger effect = higher value; triggered by carbachol at its EC20; P49798; B-score at 10 µM;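 active = B-score, a plate-corrected calcium signal, over three deviations above library mean, with baseline fluorescence within five deviations of library mean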;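 note: RGS4 expression induced by doxycycline in cells with stable M3 receptor; B-score is computed from the integrated fluorescence ratio over baseline after carbachol; higher B-score means a larger calcium signal and so more RGS4 inhibition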
Target sequence (P49798 whole entry, looked up): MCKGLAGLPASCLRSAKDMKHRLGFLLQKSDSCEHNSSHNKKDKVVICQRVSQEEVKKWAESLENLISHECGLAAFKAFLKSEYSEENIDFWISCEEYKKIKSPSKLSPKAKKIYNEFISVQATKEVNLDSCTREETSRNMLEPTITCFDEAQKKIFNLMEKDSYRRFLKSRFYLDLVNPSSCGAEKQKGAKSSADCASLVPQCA
MrgX1 antag: antagonists of human MrgX1 receptor. actives 1.3% (n = 310,000). Q96LB2. AID 588676. B-score at 10 µM. MRGX1-HEK293 calcium flux, Fluo-4, BAM8-22 antagonism; stronger effect = lower value;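 active = calcium-response B-score plate-corrected more than 3 library SD below zero, starting fluorescence within 5 deviations, no agonist response on first addition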;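 note: peak minus trough fluorescence over baseline after final BAM8-22 challenge near maximal dose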
MrgX1 agonist: activates human MrgX1 receptor signaling; AID 588627; B-score at 10 µM; Q96LB2; MrgX1-HEK293 cells, Fluo-4 calcium fluorescence, agonist mode; stronger effect = higher value; actives 0.44% (n = 310,000);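 active = calcium response B-score plate-corrected fluorescence ratio at least 3 library SD, with starting fluorescence B-score inside 5 SD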
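Test system: HEK293 cells stably expressing human MrgX1 receptor; Input: fifteen thousand cells per well; Dosing: compound delivered in addition one of three; Schedule: overnight seeding, then 1 h dark dye loading; Technique: Fluo-4 NW calcium fluorescence; Measure: B-scored fluorescence response ratio; Controls: positive and negative controls per plate.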
MrgX1 PAM conf: human MrgX1 positive allosteric modulation, re-confirmation; shares compounds with MrgX1 allo act; MrgX1-HEK293, Fluo-4 calcium fluorescence, FDSS; activation (ratio percentage), % at 10 µM; AID 602413; actives 13% (n = 1,200);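 active = ratio at least 3 SD above the weak peptide control, stable starting fluorescence, no direct agonism earlier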;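 note: compound followed by low BAM8-22 agonist challenge near EC20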
HEK293 Ca flux: counter-screen for MrgX1 antagonists: effect in parental HEK293 cells | shares compounds with MrgX1 antag | Fluo-4 calcium fluorescence, FDSS | fluorescence ratio F(max-min)/F0 at 10 µM | actives 2% (n = 4,000) | AID 624111;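 active = duplicate-averaged calcium fluorescence ratio at least three times the standard deviation of buffer wells, a nonspecific response in parental cells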
HEK293 Ca counter: MrgX1 allosteric activator counter-screen hit in parental HEK293 cells; actives 0.4% (n = 4,000); shares compounds with MrgX1 antag; AID 624114; parental HEK293 calcium flux, Fluo-4 fluorescence ratio; stronger effect = higher value; fluorescence ratio F(max-min)/F0 at 10 µM;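 active = calcium fluorescence ratio, averaged over duplicates, at least 3 SD of the buffer-well ratio, meaning a nonspecific response in receptor-free cells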;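 note: untransfected parental HEK293 lacking MrgX1 used as counterscreen for MrgX1 allosteric activators; fluorescence change taken during the second addition on a kinetic imager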
HEK293 Ca cntr2: MrgX1 activator counter-screen hit in parental HEK293 cells; Fluo-4 calcium fluorescence (FDSS); stronger effect = higher value; shares compounds with MrgX1 antag; fluorescence ratio F(max-min)/F0 at 10 µM; actives 8.7% (n = 4,000);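 active = calcium fluorescence ratio at least three times the spread of buffer wells, meaning a non-specific response in parental cells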
An asterisk follows results filed as active; i = inactive; ? = inconclusive; . = no result given.

SMILES	MrgX1 allo act	Hep lipid drop	RGS4 pot	RGS4 inh	MrgX1 antag	MrgX1 agonist	MrgX1 PAM conf	HEK293 Ca flux	HEK293 Ca counter	HEK293 Ca cntr2
COc1ccc(S(=O)(=O)n2nc(OC(C)=O)cc2N(C(C)=O)C(C)=O)cc1	13*	5	i	i	i	i	i	i	i	i
CN(C)c1ccc(-c2nc3ccccn3c2/N=C/c2ccc(Br)cc2)cc1	i	4	i	i	i	i	.	.	.	.
O=C1CSC(c2cccc([N+](=O)[O-])c2)N1c1ccc(O)cc1 (stereo not drawn)	i	10	i	i	i	i	.	.	.	.
CN(C)C(=O)c1cn(-c2ccccc2)nc1-c1cc2ccccc2o1	8*	-9	i	i	i	i	i	i	i	i
C/C(=N/OC(=O)c1c(-c2c(Cl)cccc2Cl)noc1C)c1cnccn1	i	-5	i	i	i	i	.	.	.	.
CCOc1ccc(CCNC(=O)COC(=O)c2sccc2C)cc1OCC	i	.	i	i	i	i	.	.	.	.
Cc1cc(O)c(C(=O)/C=C/c2ccc(Cl)cc2)c(=O)o1	i	12	i	i	i	i	.	.	.	.
COc1ccc(S(=O)(=O)N2CC(O)CC2C(=O)OCc2nc3sc(C)c(C)c3c(=O)[nH]2)cc1 (stereo not drawn)	i	4	i	i	i	i	.	.	.	.
NC(=O)[C@@H]1CCCN1Cc1c(C(=O)N2CCc3ccccc3C2)nc2ccc(Cl)cn12	i	28	i	i	i	i	.	.	.	.
Clc1cccc2c1Sc1ccccc1CC2N1CCNCC1 (stereo not drawn)	14*	16	i	i	i	i	i	i	i	i
COc1ccccc1-n1c(C)cc(/C=C2/C(=N)N3C(=NC2=O)SN=C3S(C)(=O)=O)c1C	21*	3	i	i	i	i	i	i	i	i
COc1ccc(C(=O)N/N=C/c2c[nH]c3ccccc23)cc1	i	-45	i	i	i	i	.	.	.	.
CCCCC1=NN2C(=N)CC(=O)N=C2S1	i	.	i	i	i	i	.	.	.	.
CCn1nc(C)c(CCC(=O)O)c1C	10*	22	i	i	i	i	i	i	i	i
CC1=CC(C)C(/C=N/N=C(N)N)C(C)C1 (stereo not drawn)	24*	-3	i	i	i	i	i	i	i	i
CC(C)N(C(C)C)S(=O)(=O)c1ccc(N2CCc3ccccc3C2)nc1	8.4*	-8	-7.1*	i	i	i	i	i	i	i
COC(=O)C(O)(CC(=O)Nc1cc(Cl)ccc1Cl)C(F)(F)F (stereo not drawn)	i	-6	i	i	i	i	.	.	.	.
COc1ccccc1-n1cc(-c2ccccc2)c2c(=S)nc[nH]c21	16*	-4	i	i	i	i	i	i	i	i
CCOc1cc(/C=C2/NC(=O)N(CC(=O)Nc3cccc(C)c3)C2=O)ccc1O	i	-25	i	i	i	i	.	.	.	.
CCCCOc1ccc(C(=O)OCC(=O)NC2CCCC2)cc1	i	14	i	i	i	i	.	.	.	.
Cn1cccc1CC(=O)N/N=C\c1ccccc1	i	12	i	i	i	i	.	.	.	.
CCOC(=O)c1cccc(NC(=O)CCc2ccccc2)c1	8.1*	-8	i	i	i	i	i	i	i	i
Cc1ccc2c(C)nc(SC(C(=O)c3ccccc3)c3ccccc3)nc2c1 (stereo not drawn)	i	-15	i	i	i	i	.	.	.	.
CCOC(=O)C1=C(O)C(=O)N(Cc2cccnc2)C1c1ccc(OC)cc1 (stereo not drawn)	i	11	i	i	i	i	.	.	.	.
Clc1ccc(CSc2cc3c(nn2)-c2ccccc2CC3)cc1	8*	.	i	i	i	i	i	i	48*	i
SMILES	MrgX1 allo act	Hep lipid drop	RGS4 pot	RGS4 inh	MrgX1 antag	MrgX1 agonist	MrgX1 PAM conf	HEK293 Ca flux	HEK293 Ca counter	HEK293 Ca cntr2
Cc1ccccc1CCNC(=O)Cn1ccc2cc(S(=O)(=O)N3CCCC3)ccc21	7.1*	-2	i	i	i	i	i	i	i	i
CCOc1ccc(N(CC(=O)Nc2ccc(OC)cc2)C2=NC3CS(=O)(=O)CC3S2)cc1 (stereo not drawn)	i	-1	i	i	i	i	.	.	.	.
Cc1cccc(OCC(=O)Nc2cc(S(=O)(=O)N3CCCCC3)ccc2N2CCN(C)CC2)c1	16*	-10	i	i	i	i	i	i	i	i
COC(=O)Cn1c2ccc(Cl)cc2c2nc(C)sc21	i	14	i	i	i	i	.	.	.	.
COc1ccc(NC(=S)N(CCN2CCCCC2)Cc2ccco2)cc1	10*	-5	i	i	i	i	i	i	i	i
COc1cccc(C(=O)Nc2nnc(-c3ccc(Cl)cc3)o2)c1	8.4*	-8	i	i	i	i	i	i	i	i
CC(=O)c1sc(NC(=O)C2COc3ccccc3O2)nc1C (stereo not drawn)	i	-14	i	i	i	i	.	.	.	.
Cc1c(NS(=O)(=O)c2ccc3c(c2)Cc2ccccc2-3)c(=O)n(-c2ccccc2)n1C	i	-10	i	i	i	i	.	.	.	.
COc1cc(CNC(C)(C)CO)ccc1OCC(=O)NC(C)(C)C	i	.	i	i	i	i	.	.	.	.
COc1ccc(-c2cc(C(F)(F)F)nc(SCC(=O)Nc3ccc4c(c3)OCO4)n2)cc1	9.2*	-19	i	i	i	i	i	i	i	i
O=C1COc2ccc(S(=O)(=O)NCc3ccc(Cl)cc3)cc2N1	6.5*	18	i	i	i	i	i	i	i	i
CC(Oc1ccc(F)cc1)C(=O)Nc1ccccc1N1CCCCC1 (stereo not drawn)	12*	?	i	i	i	i	i	i	i	i
CC(C)(C)OC(=O)N1CCC(CNC(=O)c2ccc(F)cc2)CC1	35*	2	i	i	i	i	i	i	i	i
CS(=O)(=O)c1ccc2nc(NC(=O)c3ccco3)sc2c1	9*	-4	i	i	i	i	i	i	i	i
COc1ccc(/C=C2\N=C(C)OC2=O)cc1[N+](=O)[O-]	i	18	i	i	i	i	.	.	.	.
